The values below come from ChEMBL document CHEMBL3872250, “Structure-activity and in vivo evaluation of a novel lipoprotein lipase (LPL) activator” (Bioorg Med Chem Lett, 2017).

Activity calls are given as the source filed them. The calls are words filed in the database; no cut-off is given here.

Data set [1] deals with T1, Lipoprotein lipase (Bos taurus) (UniProt P11151).
T1 sequence (whole entry): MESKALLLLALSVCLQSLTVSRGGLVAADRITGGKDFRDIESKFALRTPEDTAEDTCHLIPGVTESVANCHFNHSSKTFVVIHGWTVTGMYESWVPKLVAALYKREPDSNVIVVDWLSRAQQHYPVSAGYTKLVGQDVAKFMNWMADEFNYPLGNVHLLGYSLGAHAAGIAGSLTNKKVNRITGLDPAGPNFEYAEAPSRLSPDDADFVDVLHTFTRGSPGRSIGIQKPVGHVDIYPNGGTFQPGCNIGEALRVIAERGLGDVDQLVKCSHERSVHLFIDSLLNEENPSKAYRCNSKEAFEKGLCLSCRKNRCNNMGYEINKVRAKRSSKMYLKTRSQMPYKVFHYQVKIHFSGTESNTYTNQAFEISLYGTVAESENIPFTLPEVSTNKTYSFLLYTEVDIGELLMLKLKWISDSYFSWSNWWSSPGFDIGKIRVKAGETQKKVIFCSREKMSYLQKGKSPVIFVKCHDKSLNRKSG
Put plainly: Inhibition of bovine recombinant lipoprotein lipase at 100 uM using p-Nitrophenyl butyrate as substrate by HTS assay. Put shortly:
(§1)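 Recombinant LPL screened at 100 µM in a 384-well format with p-nitrophenyl butyrate as substrate. […] release was read as absorbance at 405 nm, and activity was expressed as fold change in absorbance.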

A further data set has as its system Rattus norvegicus. In words: In vivo activation of lipoprotein lipase in STZ-induced diabetes rat model relative to control. Type of data set: functional.
The target of data set [2] is T1, Lipoprotein lipase (Bos taurus). In words: Activation of bovine recombinant lipoprotein lipase at 100 uM using p-Nitrophenyl butyrate as substrate by HTS assay. Put shortly: as §1
Data set [3] shares this target. Put plainly: Activation of bovine recombinant lipoprotein lipase at 100 uM using p-Nitrophenyl butyrate as substrate by HTS assay relative to NO-1886. Put shortly: as §1
Data set [4] has as its system Mus musculus. In words: Reduction in lipid accumulation in high fat diet fed C57BL/6 mouse liver at 10 mg/kg, ip administered daily on last week of 4 months study until end by hematoxylin and eosin staining based assay. It counts as functional, organism-based. Put shortly:
(§2)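 After four months of high-fat diet with 10 mg/kg i.p. dosing over the final week, livers were examined by gross morphology and size. Sections were stained with hematoxylin and eosin and viewed at 20X to assess lipid accumulation.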

The subject of data set [5] is Mus musculus. Put plainly: In vivo activation of lipoprotein lipase in high fat diet fed C57BL/6 mouse assessed as reduction in total body fat content at 1 to 10 mg/kg, ip administered daily on last week of 4 months study until end. Type of data set: functional, organism-based. Put shortly: (§3)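 Mice fed a high-fat diet (60% kcal from fat) for four months, with daily i.p. dosing at 10 mg/kg during the final week. A dose-response at 1, 5 and 10 mg/kg was used to select the dose. Body weight, total body fat and lean mass were measured by EchoMRI before sacrifice. Mean ± S.D., n = 4.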

Data set [6] deals with Mus musculus. Put plainly: In vivo activation of lipoprotein lipase in high fat diet fed C57BL/6 mouse at 10 mg/kg, ip administered daily on last week of 4 months study until end by fluorescence assay. It counts as functional, organism-based.
Data set [7] concerns Mus musculus. Put plainly: Reduction in serum cholesterol level in high fat diet fed C57BL/6 mouse at 10 mg/kg, ip administered daily on last week of 4 months study until end. It counts as functional, organism-based. In outline: (§4)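 Serum triglycerides and cholesterol measured with commercial kits after sacrifice. Mice had four months of high-fat diet, with 10 mg/kg i.p. given in the last week. Mean ± SE, n = 3.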

The subject of data set [8] is Mus musculus. Put plainly: Reduction in serum triglycerides level in high fat diet fed C57BL/6 mouse at 10 mg/kg, ip administered daily on last week of 4 months study until end. Type of data set: functional, organism-based. In outline:
as §4

For data set [9], the system named is Mus musculus. In words: Toxicity in high fat diet fed C57BL/6 mouse liver assessed as morphological changes at 10 mg/kg, ip administered daily on last week of 4 months study until end by hematoxylin and eosin staining based assay. It counts as organism-based. The note with it: in vivo, 2922 h. In outline:
as §2

Data set [10] deals with Mus musculus. In words: Hepatoprotective activity against high fat diet fed C57BL/6 mouse liver assessed as increase in SIRT1 level at 10 mg/kg, ip administered daily on last week of 4 months study until end. Type of data set: functional, organism-based. In outline: (§5)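 Mice on a high-fat diet for four months were dosed at 10 mg/kg for seven days. Hepatic protein levels of SIRT1 or LC3 were then measured. n = 5 mice; significance at P<0.05.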

The test system of data set [11] is Mus musculus. Put plainly: Hepatoprotective activity against high fat diet fed C57BL/6 mouse liver assessed as increase in LC3 level at 10 mg/kg, ip administered daily on last week of 4 months study until end. Type of data set: functional, organism-based. In outline: as §5
Data set [12] has as its system Mus musculus. Put plainly: In vivo activation of lipoprotein lipase in high fat diet fed C57BL/6 mouse assessed as reduction in body weight at 1 to 10 mg/kg, ip administered daily on last week of 4 months study until end. It counts as functional, organism-based. In outline: as §3
Substrate in data set [13]: CC1(C)CC1(C(=O)NCCCn1ccnc1)c1ccc(F)cc1
Put plainly: Binding affinity to bovine recombinant lipoprotein lipase assessed as Km for substrate using p-Nitrophenyl butyrate as substrate by Lineweaver-Burk plot analysis (reference value: 8.15 mM). The note with it: Bos taurus.

Take `Cc1cccnc1CN1CCN(C(=O)C2(c3ccc(F)cc3)CC2(C)C)CC1` (configuration not stated): the inhibition entry in [1] is “Active”.
In the case of `O=C(Cc1ccc(S)cc1)NCCCn1ccnc1`, the inhibition result in data set [1] is “Active”.
On to `CC1(C)CC1(C(=O)NCCCc1csc(N)n1)c1ccc(F)cc1` (configuration not stated), for which the inhibition result in data set [1] was “Active”.
Consider `CC1(C)CC1(C(=O)NCCNc1cccnc1)c1ccc(F)cc1` (configuration not stated), for which the inhibition entry in data set [1] was “Active”.
With `CCOP(=O)(Cc1ccc(C(=O)Nc2ccc(Br)cc2C#N)cc1)OCC` [IBROLIPIM], in the data set on Rattus norvegicus, the Activity is on record as 59%.
For the molecule `O=C(Cc1ccccc1)NCCCn1ccnc1`, the outcome in [2] was Active.
For the molecule `O=C(Cc1ccc(Cl)cc1)NCCCn1ccnc1`, in data set [2], the result was Active.
Take `CC1(C)CC1(C(=O)NCCCn1ccnc1)c1ccc(F)cc1` (configuration not stated): in [3], the fold change (FC) worked out at 2. The result (in the data set with Mus musculus [4]; with Mus musculus [5]; in the data set on Mus musculus [6]; in the data set on Mus musculus [7]; in data set [2]; in the data set with Mus musculus [8]) was Active. Also, the outcome with Mus musculus [10], in the data set on Mus musculus [11] and in the data set with Mus musculus [12] was Active. Further, in the data set on Mus musculus [9], the Activity result is reported as “Non-Toxic”.
Consider `O=C(Cc1ccc(F)cc1)NCCCn1ccnc1`, for which the outcome in data set [2] was Active.
Still for that read-out and setting: the same measure for `CC1(C)CC1(C(=O)NCCCCN1CCOCC1)c1ccc(F)cc1` (configuration not stated): “Active”.
As for `O=C(Cc1ccc(O)cc1)NCCCn1ccnc1`, in [1], the inhibition result was “Active”.

B1: Lipoprotein lipase (Bos taurus), P11151 (protein)
chain: T1 sequence (whole entry)
As a reminder, the Km is the concentration of substrate that gives half-maximal velocity. Take B1: the Km in [13] turned out to be 648 µM.
